The target in data set [1] is T1, MAO-A (Homo sapiens, UniProt P21397).
T1 sequence (P21397 whole entry): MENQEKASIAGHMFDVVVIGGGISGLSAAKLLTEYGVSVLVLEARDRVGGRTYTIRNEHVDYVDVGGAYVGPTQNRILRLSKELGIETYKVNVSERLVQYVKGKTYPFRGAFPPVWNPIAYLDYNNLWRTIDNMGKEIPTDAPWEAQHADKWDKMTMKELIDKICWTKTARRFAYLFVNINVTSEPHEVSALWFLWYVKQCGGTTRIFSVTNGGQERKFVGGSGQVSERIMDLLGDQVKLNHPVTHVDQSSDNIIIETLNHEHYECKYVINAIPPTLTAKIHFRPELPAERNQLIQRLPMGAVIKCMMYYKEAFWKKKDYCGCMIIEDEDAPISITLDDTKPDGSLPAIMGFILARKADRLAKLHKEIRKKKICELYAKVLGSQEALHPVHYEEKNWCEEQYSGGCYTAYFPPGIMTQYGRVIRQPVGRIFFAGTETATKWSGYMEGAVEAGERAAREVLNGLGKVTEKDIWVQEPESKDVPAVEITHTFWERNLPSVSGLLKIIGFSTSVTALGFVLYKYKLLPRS
In words: Inhibition of human recombinant MAO-A using kynuramine as substrate at 10 uM measured after 30 mins by fluorimetric assay relative to control. Conditions: probe kynuramine.

Data set [2] can be described thus: Selectivity index, ratio of IC50 for equine serum BuChE using S-butyrylthiocholine chloride as substrate to IC50 for electric eel AChE using acetylthiocholine iodide as substrate by Ellman's method. An outline of the steps: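 Selectivity index is IC50(eqBuChE)/IC50(EeAChE). Both IC50s come from the modified Ellman method, using Electrophorus electricus AChE and equine serum BuChE. Each IC50 is the mean of three independent experiments, each run in triplicate.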
A general note: In Ellman's method for cholinesterases, released thiocholine reacts with DTNB.

For data set [3], the target named is Cholinesterase (Equus caballus, UniProt P81908). In words: Inhibition of equine serum BuChE using S-butyrylthiocholine chloride as substrate incubated for 15 mins by Ellman's method. The method in brief: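 Modified Ellman method using equine serum BuChE. […] Values are the mean of three independent experiments, each run in triplicate, with SD.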
Data set [4] addresses Acetylcholinesterase (Electrophorus electricus, UniProt O42275). The data set is described as follows: Inhibition of electric eel AChE using acetylthiocholine iodide incubated for 15 mins as substrate by Ellman's method.
Data set [5] has as its target T2, Amine oxidase [flavin-containing] B (Homo sapiens, UniProt P27338).
T2 sequence (P27338 whole entry): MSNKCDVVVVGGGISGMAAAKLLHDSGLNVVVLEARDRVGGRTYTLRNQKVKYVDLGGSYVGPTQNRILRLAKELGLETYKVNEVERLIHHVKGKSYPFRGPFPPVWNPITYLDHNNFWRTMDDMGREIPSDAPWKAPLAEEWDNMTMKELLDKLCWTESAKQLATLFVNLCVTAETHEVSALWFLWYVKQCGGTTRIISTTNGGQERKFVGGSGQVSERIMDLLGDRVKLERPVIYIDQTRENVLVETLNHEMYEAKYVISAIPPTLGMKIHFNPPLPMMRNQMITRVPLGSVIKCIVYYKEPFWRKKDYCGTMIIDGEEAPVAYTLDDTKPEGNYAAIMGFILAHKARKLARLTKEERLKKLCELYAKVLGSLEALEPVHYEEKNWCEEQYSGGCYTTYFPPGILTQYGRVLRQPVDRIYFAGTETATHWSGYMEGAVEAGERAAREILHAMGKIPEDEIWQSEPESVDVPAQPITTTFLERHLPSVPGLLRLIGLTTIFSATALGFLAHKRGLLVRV
The data set is described as follows: Inhibition of human recombinant MAO-B using kynuramine as substrate measured after 30 mins by fluorimetric assay.

The target in data set [6] is Cholinesterase (Equus caballus) (UniProt P81908). In words: Inhibition of equine serum BuChE using S-butyrylthiocholine chloride as substrate at 50 uM incubated for 15 mins by Ellman's method relative to control.
Data set [7] concerns the target T3, Amine oxidase [flavin-containing] A (Homo sapiens, UniProt P21397).
T3 sequence (P21397 whole entry): T1 sequence (P21397 whole entry)
The data set is described as follows: Inhibition of human recombinant MAO-A using kynuramine as substrate measured after 30 mins by fluorimetric assay. An outline of the steps: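 Recombinant human MAO-A inhibition measured by a fluorimetric assay. Each value is the mean of three independent experiments, each run in triplicate, with SD reported.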

A short description of data set [8]: Permeability of the compound at 100 ug/ml measured after compound dilution in PBS/EtOH buffer (70:30) by PAMPA-BBB assay. On the technique in general: PAMPA measures passive passage across an artificial lipid membrane.

In general, inhibition refers to the change of the read-out against control, counted positive when it falls. What is called IC50 is the concentration at which inhibition is half-maximal. By Papp is commonly meant a coefficient for how fast a substance crosses the barrier. High values mean ready permeation, low ones poor permeation.

Sequence of Acetylcholinesterase (O42275 whole entry): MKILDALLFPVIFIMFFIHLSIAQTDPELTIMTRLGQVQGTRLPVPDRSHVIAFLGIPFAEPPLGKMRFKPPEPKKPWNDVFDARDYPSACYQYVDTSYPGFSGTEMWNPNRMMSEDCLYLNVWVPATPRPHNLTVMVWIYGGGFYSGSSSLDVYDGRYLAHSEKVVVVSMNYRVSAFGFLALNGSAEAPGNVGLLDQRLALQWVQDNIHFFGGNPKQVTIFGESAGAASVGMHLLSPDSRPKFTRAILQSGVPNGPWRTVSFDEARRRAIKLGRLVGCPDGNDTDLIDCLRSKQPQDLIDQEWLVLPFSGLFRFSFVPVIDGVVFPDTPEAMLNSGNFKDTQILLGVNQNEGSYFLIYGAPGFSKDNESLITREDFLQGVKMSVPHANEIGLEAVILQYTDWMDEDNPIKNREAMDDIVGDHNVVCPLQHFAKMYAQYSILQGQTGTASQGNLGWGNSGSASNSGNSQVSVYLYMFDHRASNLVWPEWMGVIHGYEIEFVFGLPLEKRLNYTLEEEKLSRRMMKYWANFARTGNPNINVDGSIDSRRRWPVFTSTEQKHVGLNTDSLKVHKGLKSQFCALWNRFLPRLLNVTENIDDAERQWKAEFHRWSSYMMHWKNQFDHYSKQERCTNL
Sequence of Cholinesterase (P81908 whole entry): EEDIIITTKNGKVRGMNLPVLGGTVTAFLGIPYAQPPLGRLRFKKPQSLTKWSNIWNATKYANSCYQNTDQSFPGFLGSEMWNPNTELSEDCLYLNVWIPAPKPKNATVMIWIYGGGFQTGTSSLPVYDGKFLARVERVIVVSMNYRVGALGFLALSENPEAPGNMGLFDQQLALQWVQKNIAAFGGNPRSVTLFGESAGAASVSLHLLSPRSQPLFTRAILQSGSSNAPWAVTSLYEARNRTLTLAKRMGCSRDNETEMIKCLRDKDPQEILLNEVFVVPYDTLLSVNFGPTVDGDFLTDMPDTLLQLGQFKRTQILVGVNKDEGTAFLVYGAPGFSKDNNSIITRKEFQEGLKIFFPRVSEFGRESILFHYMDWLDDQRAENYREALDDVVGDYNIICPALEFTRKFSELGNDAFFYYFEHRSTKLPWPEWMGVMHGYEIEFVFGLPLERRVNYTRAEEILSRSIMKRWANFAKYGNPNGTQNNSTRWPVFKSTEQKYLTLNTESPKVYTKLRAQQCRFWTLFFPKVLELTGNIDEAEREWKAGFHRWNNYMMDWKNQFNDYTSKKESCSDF
Sequence of Cholinesterase (Equus caballus) (P81908 whole entry): as above

For the compound `CC(=O)c1ccc(OCCCCN2CCc3ccccc3C2)cc1O`, the inhibition at 0.5 h, 10 µM in data set [1] stood at 6.3%. Besides, the Ratio IC50 in data set [2] stood at 8.1. Moreover, the IC50 in data set [3] is 47.5 µM; in data set [4], 5.9 µM; in data set [5] it was 12.8 µM.
Taken in the same sequence, the figures for `CCN(CCCCCOc1ccc(C(C)=O)c(O)c1)Cc1ccccc1` were < 10%, 7.1, 37.2 µM, 5.2 µM and 29.8 µM.
Turning to `CC(=O)c1ccc(OCCCCCN2CCc3ccccc3C2)cc1O`, in data set [1], the inhibition at 0.5 h, 10 µM is < 10%. Moreover, the IC50 in data set [4] turned out to be 7.5 µM; in data set [5], 15.2 µM. The inhibition in data set [6] is < 5%.
Taken in the same sequence, the figures for `CC(=O)c1ccc(OCCCCCCCCCCN2CCC(Cc3ccccc3)CC2)cc1O` were < 10%, 9.2 µM, 21.6 µM and 13.8%.
Taken in the same sequence, the figures for `CC(=O)c1ccc(OCCCCCCCCCN2CCC(Cc3ccccc3)CC2)cc1O` were < 10%, 8.5 µM, 27.9 µM and < 5%.
Turning to `CC(=O)c1ccc(OCCCN2CCc3ccccc3C2)cc1O`, in data set [1], the inhibition at 0.5 h, 10 µM was < 10%. Besides, the half-inhibitory concentration (IC50) in data set [4] turned out to be 8.9 µM; in data set [5], 16.7 µM. Moreover, the inhibition in data set [6] was < 5%.
In the case of `CCN(CCCOc1ccc(C(C)=O)c(O)c1)Cc1ccccc1`, the inhibition at 0.5 h, 10 µM in data set [1] is < 10%. Moreover, the Ratio IC50 in data set [2] amounted to 2.6. Also, the values for the IC50 in data set [3], in data set [4] and in data set [5] were 18.7 µM, 7.2 µM and 14.9 µM, respectively.
Regarding `CCN(CCCCCCCCCCOc1ccc(C(C)=O)c(O)c1)Cc1ccccc1`, the inhibition at 0.5 h, 10 µM in data set [1] was < 10%. In addition, the Ratio IC50 in data set [2] came to 7.8. Also, the figures for the IC50 in data set [3], in data set [4] and in data set [5] were 50.7 µM, 6.5 µM and 23.4 µM, respectively.
For `CC(=O)c1ccc(OCCCCCCCCCCN2CCC(c3ccccc3)CC2)cc1O`, the inhibition at 0.5 h, 10 µM in data set [1] is < 10%. Besides, the IC50 in data set [4] stood at 18.4 µM; in data set [5] it was 14.2 µM. The compound further came in with an inhibition in data set [6] of 0.8%.
For `CCN(CC)CCCCCCOc1ccc(C(C)=O)c(O)c1`, the inhibition at 0.5 h, 10 µM in data set [1] was < 10%. For the same compound, the IC50 in data set [4] stood at 16.3 µM; in data set [5] it was 22.1 µM. Besides, in data set [6], the inhibition is < 5%.
Take `CCN(CCCCCCCCCCCCOc1ccc(C(C)=O)c(O)c1)Cc1ccccc1`: the inhibition at 0.5 h, 10 µM in data set [1] is < 10%. The Ratio IC50 in data set [2] was found to be 5. Further, the IC50 in data set [3] came to 38.9 µM; in data set [4], 7.7 µM; in data set [5], 33.1 µM.
Taken in the same sequence, the figures for `COc1cc2c(cc1OC)CN(CCCCOc1ccc(C(C)=O)c(O)c1)CC2` were < 10%, 3.5, 56.4 µM, 15.9 µM and 15.7 µM.
In the case of `CC(=O)c1ccc(OCCN2CCC(Cc3ccccc3)CC2)cc1O`, the inhibition at 0.5 h, 10 µM in data set [1] was < 10%. Also, the IC50 in data set [4] came to 16.5 µM; in data set [5] it was 22.8 µM. Further, the inhibition in data set [6] is < 5%.
Taken in the same sequence, the figures for `CCN(CC)CCOc1ccc(C(C)=O)c(O)c1` were < 10%, 35.2 µM, 11.7 µM and < 5%.
For `CC(=O)c1ccc(OCCCCCCCCCCN2CCN(Cc3ccccc3)CC2)cc1O`, the figures for the IC50 in data set [7], in data set [4] and in data set [5] were 19.8 µM, 6.9 µM and 17.3 µM, respectively. Moreover, the inhibition in data set [6] came to 15.1%.
In the case of `CC(=O)c1ccc(OCCCCCCCCCN2CCN(Cc3ccccc3)CC2)cc1O`, the IC50 in data set [7] amounted to 19.7 µM; in data set [3], 19.8 µM; in data set [4] it was 6.7 µM; in data set [5] it was 21.6 µM. Besides, in data set [2], the Ratio IC50 came out at 2.9.
In the case of `CCN(CCOc1ccc(C(C)=O)c(O)c1)Cc1ccccc1`, the inhibition at 0.5 h, 10 µM in data set [1] is < 10%. For the same compound, the IC50 in data set [4] came out at 18.9 µM; in data set [5], 13.8 µM. Besides, the inhibition in data set [6] was < 5%.
Taken in the same sequence, the figures for `CC(=O)c1ccc(OCCCCN2CCC(Cc3ccccc3)CC2)cc1O` were < 10%, 8.9 µM, 13.5 µM and < 5%.
With `CC(=O)c1ccc(OCCCN2CCC(c3ccccc3)CC2)cc1O`, the IC50 in data set [7] came to 24.7 µM; in data set [3], 29.4 µM; in data set [4], 13.4 µM; in data set [5], 19.8 µM. Besides, the Ratio IC50 in data set [2] came to 2.2.
As to `CC(=O)c1ccc(OCCCCCCCCCN2CCc3ccccc3C2)cc1O`, the inhibition at 0.5 h, 10 µM in data set [1] was < 10%. Besides, the IC50 came out at 11.6 µM in data set [4] and 19.4 µM in data set [5]. Besides, the inhibition in data set [6] was < 5%.
On to `CCN(CC)CCCOc1ccc(C(C)=O)c(O)c1`, for which the inhibition at 0.5 h, 10 µM in data set [1] is < 10%. Besides, the IC50 in data set [4] was determined as 26.7 µM; in data set [5] it was 16.1 µM. The inhibition in data set [6] is < 5%.
`CC(=O)c1ccc(OCCCN2CCC(Cc3ccccc3)CC2)cc1O`: the inhibition at 0.5 h, 10 µM in data set [1] was < 10%. The Ratio IC50 in data set [2] was found to be 5.4. The IC50 worked out at 63.1 µM in data set [3], 11.7 µM in data set [4] and 18.7 µM in data set [5].
On to `CC(=O)c1ccc(OCCCCCCN2CCC(Cc3ccccc3)CC2)cc1O`, for which the IC50 in data set [7] was 22.1 µM; in data set [3], 66.9 µM; in data set [4], 7.1 µM; in data set [5] it was 15.8 µM. In addition, in data set [2], the Ratio IC50 is 9.4.
Turning to `CC(=O)c1ccc(OCCCCCN2CCC(Cc3ccccc3)CC2)cc1O`, the inhibition at 0.5 h, 10 µM in data set [1] is < 10%. In addition, the IC50 in data set [4] came to 8.2 µM; in data set [5], 20.8 µM. Besides, the inhibition in data set [6] is < 5%.
`CCN(CC)CCCCOc1ccc(C(C)=O)c(O)c1`: in data set [1], the inhibition at 0.5 h, 10 µM was < 10%. Also, the IC50 in data set [4] came out at 20.9 µM; in data set [5] it was 22.2 µM. For the same compound, the inhibition in data set [6] was < 5%.
Take `CC(=O)c1ccc(OCCCCCCCCCCCCN2CCC(Cc3ccccc3)CC2)cc1O`: the inhibition at 0.5 h, 10 µM in data set [1] was < 10%. For the same compound, the concentration for half-maximal inhibition (IC50) in data set [4] stood at 9.5 µM; in data set [5], 25.8 µM. Moreover, the inhibition in data set [6] was < 5%.
In the case of `CC(=O)c1ccc(OCCN2CCN(Cc3ccccc3)CC2)cc1O`, the Papp at 100 ug/ml in data set [8] amounted to 17.4 ×10⁻⁶ cm/s. Besides, the results for the IC50 in data set [7], in data set [4] and in data set [5] were 26.1 µM, 6.6 µM and 10.2 µM, respectively. Also, the inhibition in data set [6] worked out at 11.2%.
Regarding `COc1cc2c(cc1OC)CN(CCCOc1ccc(C(C)=O)c(O)c1)CC2`, in data set [1], the inhibition at 0.5 h, 10 µM is 8.1%. Moreover, the Ratio IC50 in data set [2] stood at 5.7. Moreover, the IC50 in data set [3] was determined as 57.9 µM; in data set [4] it was 10.1 µM; in data set [5] it was 13.8 µM.
In the case of `CC(=O)c1ccc(OCCCCCCN2CCc3ccccc3C2)cc1O`, the IC50 in data set [7] was 21.2 µM; in data set [3], 32.6 µM; in data set [4], 9.2 µM; in data set [5], 26.9 µM. Also, the Ratio IC50 in data set [2] came out at 3.5.

Source of the values: ChEMBL document CHEMBL4351031, “The development of 2-acetylphenol-donepezil hybrids as multifunctional agents for the treatment of Alzheimer's disease” (Bioorg Med Chem Lett, 2019).
